MT1-MMP act inh – MT1-MMP (human) activation inhibition; HT1080 RFP-PRO-GFP cells, GFP/RFP ratio fluorescence, overnight; percent of plate control window, DMSO zero; GFP/RFP ratio change, % at 20 µM; hit rate 0.061% among 360,000; AID 651647; P50281;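 active = GFP/RFP ratio change of at least 30% with cell ATP level not reduced by more than half and red fluorescence within 50% of control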
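system = RFP-PRO-GFP reporter HT1080 cells | dosing = 20 µM single dose, 1% DMSO | timing = overnight cell settling, then overnight compound exposure, 37 °C, 5% CO2 | read-out basis = GFP/RFP fluorescence ratio | controls = DMSO and RFP-L50D-GFP cell wells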
TbMetRS inhib – Trypanosoma brucei MetRS inhibition; purified T. brucei MetRS, ATP depletion, Kinase-Glo luminescence; inhibition, % at 11.9 µM; hit rate 0.4% among 360,000; AID 624268;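 active = inhibition above a per-plate cutoff of the control wells' mean inhibition plus 3 SD, cut at about 5.5% in these data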;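 also: 0% = DMSO wells median and 100% = median of wells with control inhibitor compound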
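System: purified T. brucei MetRS enzyme / Detection: Kinase-Glo luciferase luminescence reporting remaining unconsumed ATP / Medium: HEPES buffer with MgCl2, KCl, DTT, spermine, BSA, pyrophosphatase / Replication: singlicate, one well per compound / Evaluation: percent inhibition relative to median high and low control wells / Schedule: 2 h aminoacylation at 25 °C after 15 min preincubation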
GC-B act – GC-B (human) receptor activation | P20594 | HEK293-GC-B cells, CNP EC30, cGMP TR-FRET; 0% at EC30 CNP, 100% saturating CNP | activation, % at 10 µM | hit rate 0.11% among 370,000 | AID 1920062;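 active = activation at 10 µM reaching about 35% in either raw or pattern-adjusted values, limit read from the data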
SKN-1 inh – C. elegans SKN-1 inhibition. inhibition, % at 21.8 µM. C. elegans VP596 Pgst-4::GFP/RFP ratio, acrylamide-induced, 24 h. hit rate 0.49% among 360,000. AID 624304;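 active = interference check ratio from 0.5 to 1.5 plus GFP to RFP signal ratio inhibition reaching or exceeding a fixed threshold, cut at about 30% in these data, passing the limit was not always enough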
GC-A act – GC-A (human) enzyme activation; AID 1671463; hit rate 0.14% among 370,000; activation, % at 10 µM; HEK293 GC-A cells, cGMP TR-FRET, EC30 ANP; 0% at EC30 ANP, 100% saturating ANP; in the data active = activation above about 40%
A1 inh – inhibitors of the anti-apoptotic protein A1, read as caspase activation. MEF A1-2A-BIM cells, Caspase-Glo 3/7 luminescence, 3 h; percent of clofoctol response, vehicle zero. caspase activation, % (concentration not given with the values). hit rate 0.066% among 330,000;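 active = over half of replicate activation scores above 10%, or exactly half above 10 with the replicate mean above 10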
Active calls of the source: *; . = not tested or not shown. Most compounds without a hit are left out; they make up all but 1.1% or so of the library.

SMILES | MT1-MMP act inh | TbMetRS inhib | GC-B act | SKN-1 inh | GC-A act | A1 inh
CC(=O)CC[C@H]1CC[C@]2(CCCN(C(=O)c3ccco3)C2)O1 | . | . | 1 | . | 4 | .
O=C(Nc1nc2ccccc2s1)c1ccccc1 | -2 | 1 | -3 | 65* | 12 | 0
Cc1ccc(N=Nc2ccc(O)c(P(=O)(c3ccccc3)c3ccccc3)c2)cc1 | 1 | -1 | -4 | -8 | 50* | 1
Cc1ccc(S(=O)(=O)c2c(N)n(CCCN(C)C)c3nc4ccccc4nc23)cc1 | -12 | -1 | 1 | -14 | 0 | 0
CCCC[C@H](C(=O)N(C)c1ccccc1)[C@@H](O)c1ccc(Cl)cc1 | . | . | -25 | . | -27 | .
O=C(OCc1ccc(Br)cc1)c1cc([N+](=O)[O-])ccc1N1CCOCC1 | 1 | 1 | 0 | 0 | -6 | .
CCCS(=O)(=O)N1CCC(C(=O)NCc2cccnc2)CC1 | 6 | 0 | -5 | 52* | 2 | 0
CCCCCCN1CCS(=O)(=O)N(Cc2ccccc2)C(C(=O)OC)C1 (stereo not drawn) | . | . | -7 | . | -1 | .
CCOC(=O)C1=C(O)c2ccccc2C(=O)/C1=C\c1ccc(C)cc1 | 9 | 0 | . | 48* | . | -1
Nc1ccc(N=Nc2ccccc2)cc1[N+](=O)[O-] | 6 | 0 | -6 | 57* | 4 | .
N/C(=N\OC(=O)c1cc(Cl)ccc1Cl)c1ccncc1 | -4 | 0 | -1 | 19 | -4 | -2
Fc1ccc(-n2nnc(-c3cccnc3)n2)cc1 | -6 | 0 | -1 | 56* | -1 | -7
CCN=c1scc(-c2ccccc2)n1/N=C/c1ccccn1 | -1 | 0 | . | 44* | . | -3
CC(=O)Nc1cccc(OCC(=O)NS(=O)(=O)c2ccc(Cl)cc2)c1 | -2 | 0 | 0 | 35* | 2 | 0
CCOC(=O)Cc1csc(/N=C/c2c(O)n(-c3ccc(C)c(C)c3)c(=O)c3ccccc23)n1 | -9 | 0 | 3 | -3 | 0 | 22*
CCN(c1ccccc1)S(=O)(=O)c1cccc(C(=O)Nc2ccc(C)cn2)c1 | 2 | 0 | -2 | 48* | -4 | -1
CCCNc1c(F)c(F)c2c(C)c3ccccc3nc2c1F | -64 | 0 | 3 | 39* | -2 | 0
C#CCN1CC(N2CCN(CCO)CC2)CS1(=O)=O (stereo not drawn) | . | . | 2 | . | -1 | .
CN(C)c1ccc(N=Nc2ccc(C(=O)O)cc2)cc1 | 17 | 0 | -4 | 41* | 0 | -8
CCCC/C=C1/[C@H](c2ccc(Cl)cc2)N(Cc2ccc3c(c2)OCO3)C2=N[C@H](c3ccccc3)CC(=O)N21 | . | . | 3 | . | -1 | .
C[C@H]1C=C(C(=O)NCc2nc3ccccc3[nH]2)O[C@@H](OCc2ccc(CO)cc2)C1 | -2 | 24* | 1 | 6 | 0 | 0
C#CCN1C(=O)S/C(=C/C=C/c2ccc(N(C)C)cc2)C1=O | 0 | -1 | -2 | 47* | 1 | -2
COc1ccc(Cn2c(C)nc3c(c2=O)c2nc4ccccc4nc2n3Cc2ccco2)cc1 | -19 | 0 | 28 | -3 | 28 | .
Nc1nc(NCc2ccco2)nc(Nc2ccccc2)c1[N+](=O)[O-] | 1 | -1 | -5 | 5 | 1 | 0
Cc1cc2cc(CNC(=O)c3ccc(S(=O)(=O)N(C)C)cc3)ccc2n1C | 32 | -1 | 1 | 45* | 0 | 0
SMILES | MT1-MMP act inh | TbMetRS inhib | GC-B act | SKN-1 inh | GC-A act | A1 inh
CCn1ncc(Br)c1C(=O)Nc1ccc(F)c([N+](=O)[O-])c1 | 0 | 0 | 35* | -8 | 28 | 0
c1ccc(N2CCN(c3cnc4ccccc4n3)CC2)cc1 | -1 | 0 | -2 | 47* | -4 | -3
CCN(CC)C(=O)Cn1nc(Cc2ccncc2)c2ccccc2c1=O | . | . | 6 | . | 3 | .
Cc1ccc(S(=O)(=O)N2CC=C(c3c(C)n(C)c4ccccc34)CC2)cc1 | 13 | 0 | 3 | 52* | -1 | 0
COc1ccc(CCN(Cc2cccs2)S(=O)(=O)c2ccc(C)c(C)c2)cc1OC | . | . | 1 | . | 1 | .
COc1ccc(-n2c(SCC(=O)NNC(=S)Nc3ccccc3)nc3ccccc3c2=O)cc1 | . | . | -3 | . | -1 | .
Clc1ccc(-c2ccnc(-n3cccc3)n2)s1 | -9 | 0 | -4 | 43* | -2 | -1
CCc1nnc2c(NCCc3ccc(OC)c(OC)c3)nc3ccccc3n12 | 13 | 0 | 53* | 23 | 40* | .
CN(CC(=O)Nc1ccccc1)CC(=O)Nc1ccccc1Cl | -4 | 0 | 4 | 7 | 2 | 0
Cc1csc(NC(=O)CSc2nc(C)nc3c2c(=O)n(C)c(=O)n3C)n1 | -3 | 0 | 37* | 2 | 28 | 0
O=C1CCC[C@H]2C[C@H](NCc3ccc(F)cc3F)CC[C@]23CCCN13 | . | . | 0 | . | -1 | .
CN(C)CCCN(C(=O)c1cc2cc([N+](=O)[O-])ccc2s1)c1nc2cc3c(cc2s1)OCCO3 | -4 | 0 | 2 | 0 | 3 | 8.4*
Cc1ccc(-c2nnc(Cc3ccc(Cl)cc3)o2)cc1 | 1 | 0 | 3 | 13 | -2 | -1
O=C(Nc1cccc(-c2csc(Nc3ccccc3)n2)c1)c1ccccc1 | 5 | 0 | -2 | 46* | -3 | 0
COc1ccc(-c2csc3nc(-c4ccc(C)cc4)oc(=O)c23)cc1OC | 0 | 0 | -4 | -6 | 10 | 0
O=C(CSc1nnc(-c2cccs2)n1Cc1ccco1)Nc1ccc(OCc2ccccc2)cc1 | . | . | 7 | . | 0 | .
COCCCNC(=O)c1ccc2c3c(onc13)-c1ccccc1C2=O | 24 | 0 | . | 62* | . | -1
CCc1ccc(C(=O)Cn2ncc(Cl)c(Cl)c2=O)cc1 | -12 | -2 | 26 | -6 | 60* | 1
CCOC(=O)COc1ccc(/C=C2\NC(=S)N(CC)C2=O)cc1 | -3 | -1 | 51* | -3 | 44* | 1
Cc1cccn2c(=O)c(/C=C3\SC(=S)NC3=O)c(NCCCN3CCOCC3)nc12 | -54 | 0 | -1 | 52* | 6 | 0
COc1cccc(Nc2cc(C)c3ccccc3n2)c1 | 2 | 1 | -10 | -9 | -2 | 2
O=[N+]([O-])c1ccc(OC/C=C2\Oc3ccc([N+](=O)[O-])cc3C2N2CCOCC2)cc1 (stereo not drawn) | -2 | 1 | 3 | 37* | -3 | 1
Cc1cc2cc(CNC(=O)c3cccc([N+](=O)[O-])c3)ccc2n1C | -1 | -1 | 4 | 47* | 4 | -1
Cc1ccc(NC(=O)CCNS(=O)(=O)c2cccc3nonc23)cc1Cl | -2 | 0 | -5 | 3 | -8 | 1
Cc1cc(C)n(CCC(=O)N/N=C/c2ccc(O)cc2)n1 | -2 | -1 | 2 | -3 | -4 | 0
CC(=O)Nc1cccc(Oc2ncnc3scc(-c4ccc(C)cc4)c23)c1 | -8 | 0 | 58* | 8 | 55* | 0
